Source: ChEMBL document CHEMBL3272327, “Hypocholesterolemic activity of 1,3-bis(substituted phenoxy)-2-propanones” (J Med Chem, 1976)

How the values were obtained:
Rattus norvegicus [1] = assay: Hypocholesterolemic activity in Sprague-Dawley rat assessed as serum cholesterol level at 5 mg/kg/day, po administered via intubation measured on day 10 by Liebermann-Burchard reaction (reference value: 100 +/- 7%); assay type: functional
Rattus norvegicus [2] = assay: Hypocholesterolemic activity in rat assessed as [14C]cholesterol recover at 10 mg/kg/day administered for 1 week measured after 22 hrs on day 7 by scintillation counting analysis (reference value: 99.11%); assay type: functional
Outline: (§1)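 Male rats were dosed orally for 1 week (10 mg/kg/day) or with 1% CMC. On day 7 they received 5 μCi [4-14C]cholesterol orally and were killed after 22 hr. Organs were homogenized (10% in water); 0.1-cc aliquots of homogenate, urine, blood or feces were digested with Protosol. Samples were counted in toluene/Triton X-100 (2:1) scintillant with 0.4% PPO and 0.01% POPOP. Results are % of dose per tissue, N = 6.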

Rattus norvegicus [3] = assay: Hypocholesterolemic activity in rat assessed as [14C]cholesterol level in chyme at 10 mg/kg/day administered for 1 week measured after 22 hrs on day 7 by scintillation counting analysis (reference value: 8.72 +/- 4.95%); assay type: functional; outline: as §1
Rattus norvegicus [4] = assay: Hypocholesterolemic activity in rat assessed as [14C]cholesterol level in heart at 10 mg/kg/day administered for 1 week measured after 22 hrs on day 7 by scintillation counting analysis (reference value: 0.39 +/- 0.13%); assay type: functional; outline: as §1
Rattus norvegicus [5] = assay: Hypocholesterolemic activity in Sprague-Dawley rat assessed as serum cholesterol level at 50 mg/kg/day, po administered via intubation measured on day 16 by Liebermann-Burchard reaction (reference value: 100 +/- 8%); assay type: functional
Rattus norvegicus [6] = assay: Hypocholesterolemic activity in Sprague-Dawley rat assessed as serum cholesterol level at 1 mg/kg/day, po administered via intubation measured on day 16 by Liebermann-Burchard reaction (reference value: 100 +/- 8%); assay type: functional
Rattus norvegicus [7] = assay: Effect on food intake in rat at 5 mg/kg/day measured during first week (reference value: 19.1 +/- 1.7 gms); assay type: ADME, organism-based; conditions: in vivo
Outline: (§2)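 Male rats dosed orally at 1, 5, 10 or 50 mg/kg/day in 1% CMC. Average food intake in grams per rat per week measured over a 2-week period, first and second weeks reported separately. N = 8, Student's t test against the 1% CMC control.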

Rattus norvegicus [8] = assay: Effect on spleen weight in rat at 5 mg/kg/day administered for 16 days measured 24 hrs after last drug dosage relative to total body weight (reference value: 0.55 +/- 0.12%); assay type: ADME, organism-based; conditions: in vivo
Rattus norvegicus [9] = assay: Hypocholesterolemic activity in Sprague-Dawley rat assessed as serum cholesterol level at 10 mg/kg/day, po administered via intubation measured on day 10 by Liebermann-Burchard reaction (reference value: 100%); assay type: functional
Rattus norvegicus [10] = assay: Hypocholesterolemic activity in rat assessed as [14C]palmitic acid level in kidney at 10 mg/kg/day administered for 1 week measured after 22 hrs on day 7 by scintillation counting analysis (reference value: 0.68 +/- 0.16%); assay type: functional
Outline: (§3)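 Male Sprague-Dawley rats on lab chow dosed orally once daily for 1 week at 10 mg/kg/day, suspended in 1% CMC, or given vehicle alone. On day 7, 5 μCi [1-14C]palmitic acid given orally. Killed after 22 hr; organs made into 10% water homogenates. Aliquots of 0.1 cc of homogenate, urine, blood or feces were digested and scintillation counted. Output is % of dose per tissue, N = 6.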

Rattus norvegicus [11] = assay: Hypocholesterolemic activity in rat assessed as [14C]palmitic acid level in blood at 10 mg/kg/day administered for 1 week measured after 22 hrs on day 7 by scintillation counting analysis (reference value: 0.11 +/- 0.06%); assay type: functional
Rattus norvegicus [12] = assay: Effect on vas deferens and epididymis weight in rat at 10 mg/kg/day administered for 16 days measured 24 hrs after last drug dosage relative to total body weight (reference value: 0.22 to 0.24%); assay type: ADME, organism-based; conditions: in vivo
Rattus norvegicus [13] = assay: Hypocholesterolemic activity in rat assessed as [14C]palmitic acid level in brain at 10 mg/kg/day administered for 1 week measured after 22 hrs on day 7 by scintillation counting analysis (reference value: 0.07 +/- 0.04%); assay type: functional; outline: as §3
Rattus norvegicus [14] = assay: Effect on body weight in rat at 1 mg/kg/day administered for 16 days measured on day 16 (reference value: 233 +/- 16 gms); assay type: ADME, organism-based; conditions: in vivo, 384 h
Outline: (§4)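 Male Sprague-Dawley rats with chow and water ad libitum. Compound suspended in 1% CMC-water and given orally by intubation needle at 11:00 a.m., 1, 5, 10 or 50 mg/kg/day, for 16 days. Body weight (g) recorded on days 0, 7 and 16. N = 8.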

Rattus norvegicus [15] = assay: Effect on kidney weight in rat at 5 mg/kg/day administered for 16 days measured 24 hrs after last drug dosage relative to total body weight (reference value: 0.92 +/- 0.04%); assay type: ADME, organism-based; conditions: in vivo
Rattus norvegicus [16] = assay: Hypocholesterolemic activity in [14C]palmitic acid-treated rat assessed as decrease in 14C fatty acid incorporation into triglyceride fraction in liver at 10 mg/kg/day administered for 1 week by scintillation counting analysis; assay type: functional; parameters: scale not given: the % may be the effect or the level left
Rattus norvegicus [17] = assay: Effect on body weight in rat at 50 mg/kg/day administered for 16 days measured on day 16 (reference value: 233 +/- 16 gms); assay type: ADME, organism-based; conditions: in vivo, 384 h; outline: as §4
Rattus norvegicus [18] = assay: Effect on glycogen content in rat liver at 10 mg/kg/day administered for 16 days (reference value: 100 +/- 24%); assay type: ADME, organism-based; conditions: in vivo, 384 h
Rattus norvegicus [19] = assay: Hypocholesterolemic activity in rat assessed as [14C]cholesterol level in small intestine at 10 mg/kg/day administered for 1 week measured after 22 hrs on day 7 by scintillation counting analysis (reference value: 22.09 +/- 5.68%); assay type: functional; outline: as §1
Rattus norvegicus [20] = assay: Hypocholesterolemic activity in [14C]palmitic acid-treated rat assessed as decrease in 14C fatty acid incorporation into phospholipid fraction in liver at 10 mg/kg/day administered for 1 week by scintillation counting analysis; assay type: functional; parameters: scale not given: the % may be the effect or the level left
Rattus norvegicus [21] = assay: Effect on brain weight in rat at 1 mg/kg/day administered for 16 days measured 24 hrs after last drug dosage relative to total body weight (reference value: 0.67 +/- 0.05%); assay type: ADME, organism-based; conditions: in vivo
Rattus norvegicus [22] = assay: Effect on kidney weight in rat at 1 mg/kg/day administered for 16 days measured 24 hrs after last drug dosage relative to total body weight (reference value: 0.92 +/- 0.04%); assay type: ADME, organism-based; conditions: in vivo
Rattus norvegicus [23] = assay: Hypocholesterolemic activity in rat assessed as [14C]cholesterol level in testes at 10 mg/kg/day administered for 1 week measured after 22 hrs on day 7 by scintillation counting analysis (reference value: 0.24 +/- 0.17%); assay type: functional, Testis; outline: as §1
Rattus norvegicus [24] = assay: Effect on RNA content in rat liver at 10 mg/kg/day administered for 16 days (reference value: 100 +/- 8%); assay type: ADME, organism-based; conditions: in vivo, 384 h
Rattus norvegicus [25] = assay: Effect on food intake in rat at 50 mg/kg/day measured during second week (reference value: 23.4 +/- 1.8 gms); assay type: ADME, organism-based; conditions: in vivo; outline: as §2
Rattus norvegicus [26] = assay: Hypocholesterolemic activity in rat assessed as [14C]palmitic acid level in feces at 10 mg/kg/day administered for 1 week measured after 22 hrs on day 7 by scintillation counting analysis (reference value: 75.52 +/- 6.21%); assay type: functional; outline: as §3
Rattus norvegicus [27] = assay: Effect on brain weight in rat at 10 mg/kg/day administered for 16 days measured 24 hrs after last drug dosage relative to total body weight (reference value: 0.67 +/- 0.05%); assay type: ADME, organism-based; conditions: in vivo

Cc1ccc(OCC(=O)COc2ccc(C)cc2)cc1
Activity (Rattus norvegicus [1]): 58% | Activity (Rattus norvegicus [2]): 99.94% | Activity (Rattus norvegicus [3]): 9.21% | Activity (Rattus norvegicus [4]): 0.58% | Activity (Rattus norvegicus [5]): 44% | Activity (Rattus norvegicus [6]): 46% | Activity (Rattus norvegicus [7]): 18.8 g | Activity (Rattus norvegicus [8]): 0.44% | Activity (Rattus norvegicus [9]): 50% | Activity (Rattus norvegicus [10]): 0.94% | Activity (Rattus norvegicus [11]): 0.03% | Activity (Rattus norvegicus [12]): 0.24% | Activity (Rattus norvegicus [13]): 0.08% | Activity (Rattus norvegicus [14]): 234 g | Activity (Rattus norvegicus [15]): 0.88% | Activity (Rattus norvegicus [16]): 53% | Activity (Rattus norvegicus [17]): 232 g | Activity (Rattus norvegicus [18]): 118% | Activity (Rattus norvegicus [19]): 22.56% | Activity (Rattus norvegicus [20]): 16% | Activity (Rattus norvegicus [21]): 0.74% | Activity (Rattus norvegicus [22]): 0.79% | Activity (Rattus norvegicus [23]): 0.33% | Activity (Rattus norvegicus [24]): 104% | Activity (Rattus norvegicus [25]): 28.2 g | Activity (Rattus norvegicus [26]): 63.52% | Activity (Rattus norvegicus [27]): 0.71%
